From ChEMBL document CHEMBL1136800 (J Med Chem, 2003) come the findings set out here.

Bounds are passed on as bounds.

Experiment [1] deals with cGMP-dependent 3',5'-cyclic phosphodiesterase (Homo sapiens, UniProt O00408). As to the kind of experiment: Inhibition of human recombinant PDE2 (phosphodiesterase 2). Summed up: (§1)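 Incubated 30 min at 30 °C under initial-velocity conditions (≤10-15% hydrolysis). Product separated on QAE Sephadex and counted by scintillation; final DMSO 2%.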
In a further experiment the target is Phosphodiesterase 1 (Bos taurus, UniProt Q01061+P14100). As to the kind of experiment: Inhibition of bovine aorta PDE1 (phosphodiesterase 1). It counts as protein assay. In short, it runs like this:
as §1

The target of the next experiment is Phosphodiesterase 3B (Bos taurus, UniProt E1BN64). As to the kind of experiment: Inhibition of bovine aorta PDE3 (phosphodiesterase 3). In short, it runs like this:
as §1

Another experiment concerns the target Phosphodiesterase 4 (Homo sapiens, UniProt P27815+Q08499+Q07343+Q08493). The experiment in a line: Inhibition of human recombinant PDE4 (phosphodiesterase 4). It counts as protein assay. Summed up: as §1
Experiment [2] is described as follows: Increase in intracellular cGMP concentration in atrial natriuretic factor treated rat aortic smooth muscle cells. It is filed as functional, tissue-based. The following applies: Aorta. In short, it runs like this:
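Primary rat aortic smooth muscle cells grown in DMEM with 10% FCS and used at confluence (3-5 days). Compound in PBS for 30 min at 37 °C, then ANF 0.1 µM for 10 min at 37 °C. Intracellular cGMP extracted with 65% ethanol and measured by scintillation proximity immunoassay, in triplicate wells; DMSO ≤0.1%. EC50 is the concentration giving half the maximal cGMP increase seen at saturating compound.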

Experiment [3] deals with cGMP-specific 3',5'-cyclic phosphodiesterase (Bos taurus, UniProt Q28156). The experiment in a line: Inhibitory activity against bovine PDE5 (phosphodiesterase-5).

Sequence of Phosphodiesterase 3B (E1BN64 whole entry): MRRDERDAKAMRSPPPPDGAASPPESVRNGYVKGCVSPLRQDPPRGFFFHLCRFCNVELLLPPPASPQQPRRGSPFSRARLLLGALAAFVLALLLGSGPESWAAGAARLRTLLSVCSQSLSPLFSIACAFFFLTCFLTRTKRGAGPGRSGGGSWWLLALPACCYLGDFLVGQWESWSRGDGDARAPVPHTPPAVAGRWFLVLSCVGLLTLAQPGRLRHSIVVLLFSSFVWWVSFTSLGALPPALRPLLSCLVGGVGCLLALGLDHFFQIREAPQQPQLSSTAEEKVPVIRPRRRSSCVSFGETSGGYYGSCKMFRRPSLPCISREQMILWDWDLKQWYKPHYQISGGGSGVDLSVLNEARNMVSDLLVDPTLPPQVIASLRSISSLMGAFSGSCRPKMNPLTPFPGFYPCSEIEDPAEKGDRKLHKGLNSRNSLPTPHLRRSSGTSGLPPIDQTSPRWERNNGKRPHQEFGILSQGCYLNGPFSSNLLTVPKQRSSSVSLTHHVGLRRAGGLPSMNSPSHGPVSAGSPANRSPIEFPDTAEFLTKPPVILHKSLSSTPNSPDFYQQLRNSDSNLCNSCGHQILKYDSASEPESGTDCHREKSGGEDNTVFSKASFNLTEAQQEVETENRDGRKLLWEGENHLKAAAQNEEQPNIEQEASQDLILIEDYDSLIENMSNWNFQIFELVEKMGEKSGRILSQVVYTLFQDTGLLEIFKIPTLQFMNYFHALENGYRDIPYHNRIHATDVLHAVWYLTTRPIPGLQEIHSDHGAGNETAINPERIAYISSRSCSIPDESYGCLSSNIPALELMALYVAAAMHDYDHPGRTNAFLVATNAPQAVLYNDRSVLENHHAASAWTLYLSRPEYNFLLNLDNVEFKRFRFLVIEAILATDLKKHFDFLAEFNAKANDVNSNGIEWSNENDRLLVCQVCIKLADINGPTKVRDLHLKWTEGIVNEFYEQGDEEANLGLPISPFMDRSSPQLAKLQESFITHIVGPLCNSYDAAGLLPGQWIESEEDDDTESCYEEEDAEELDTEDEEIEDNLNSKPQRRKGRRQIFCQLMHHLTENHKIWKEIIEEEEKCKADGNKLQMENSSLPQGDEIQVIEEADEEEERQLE
Sequence of cGMP-dependent 3',5'-cyclic phosphodiesterase (O00408 whole entry): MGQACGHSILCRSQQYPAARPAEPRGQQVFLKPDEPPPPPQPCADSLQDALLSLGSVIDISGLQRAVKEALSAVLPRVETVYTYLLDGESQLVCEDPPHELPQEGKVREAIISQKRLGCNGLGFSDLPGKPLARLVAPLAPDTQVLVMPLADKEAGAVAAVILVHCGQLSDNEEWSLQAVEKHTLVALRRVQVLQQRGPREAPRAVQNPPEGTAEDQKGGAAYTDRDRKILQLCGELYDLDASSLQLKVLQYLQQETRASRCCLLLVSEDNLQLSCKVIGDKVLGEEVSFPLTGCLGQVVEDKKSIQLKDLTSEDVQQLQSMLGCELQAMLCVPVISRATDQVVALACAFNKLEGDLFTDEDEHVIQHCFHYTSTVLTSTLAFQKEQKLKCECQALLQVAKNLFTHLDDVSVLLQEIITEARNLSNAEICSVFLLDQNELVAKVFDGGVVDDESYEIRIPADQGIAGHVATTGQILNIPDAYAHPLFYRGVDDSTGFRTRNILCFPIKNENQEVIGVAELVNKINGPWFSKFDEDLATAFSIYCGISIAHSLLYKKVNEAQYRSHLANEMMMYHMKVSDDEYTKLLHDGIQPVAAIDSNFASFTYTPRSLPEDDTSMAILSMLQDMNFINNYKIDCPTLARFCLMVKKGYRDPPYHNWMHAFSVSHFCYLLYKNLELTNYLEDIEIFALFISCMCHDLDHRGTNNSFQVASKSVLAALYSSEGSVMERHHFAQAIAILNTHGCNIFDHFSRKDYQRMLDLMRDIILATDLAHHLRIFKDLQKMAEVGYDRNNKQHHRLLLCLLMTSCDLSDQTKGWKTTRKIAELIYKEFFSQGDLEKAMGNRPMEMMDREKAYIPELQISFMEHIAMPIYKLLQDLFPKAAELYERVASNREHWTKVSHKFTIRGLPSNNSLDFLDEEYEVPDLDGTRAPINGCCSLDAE

As to `COc1ccc([C@@H]2c3[nH]c4ccccc4c3C[C@@H]3C(=O)N(C4CCCCC4)C(=O)N23)cc1`, the IC50 (in general, the concentration at which inhibition is half-maximal) was > 10000 nM in experiment [1]; > 10000 nM against Phosphodiesterase 1; > 10000 nM on Phosphodiesterase 3B; > 10000 nM at Phosphodiesterase 4; 7 nM in experiment [3]. In experiment [2], the concentration giving a half-maximal response (EC50) (in general, the midpoint of the concentration-response curve) turned out to be 300 nM.

In turn, `CCCCN1C(=O)[C@H]2Cc3c([nH]c4ccccc34)[C@H](c3ccccc3)N2C1=O` displayed a half-maximal effective concentration (EC50) in experiment [2] of 2000 nM. 20 nM corresponded to half-maximal inhibition in experiment [3] (IC50).

Take `CCOC(=O)c1cc2c(cn1)[nH]c1ccccc12`: the half-maximal inhibitory concentration (IC50) in experiment [3] was found to be 800 nM.

In experiment [3], `CCCCN1C(=O)[C@H]2Cc3c([nH]c4ccccc34)[C@@H](c3ccoc3)N2C1=O` returned a concentration for half-maximal inhibition (IC50) of 100 nM.

For `CCCCN1C(=O)[C@H]2Cc3c(n(C)c4ccccc34)[C@@H](c3ccc(OC)cc3)N2C1=O`, the IC50 in experiment [3] is > 10000 nM.

In the case of `CCCCN1C(=O)[C@H]2Cc3c([nH]c4ccccc34)[C@@H](c3ccsc3)N2C1=O`, the IC50 in experiment [3] was found to be 30 nM.

On to `CCCCN1C(=O)[C@H]2Cc3c([nH]c4ccccc34)[C@H](c3cccc(Cl)c3)N2C1=O`, for which the EC50 in experiment [2] was > 10000 nM. For the same molecule, half-maximal inhibition in experiment [3] (IC50) was put at 50 nM.

For the molecule `CCCCN1C(=O)[C@H]2Cc3c([nH]c4ccccc34)[C@H](c3ccccc3OC)N2C1=O`, the half-maximal inhibitory concentration (IC50) in experiment [3] was found to be 1000 nM.

For `CCCCN1C(=O)[C@H]2Cc3c([nH]c4ccccc34)[C@@H](c3cccnc3)N2C1=O`, the IC50 in experiment [3] worked out at 90 nM.

In experiment [2], `COc1ccc([C@H]2c3[nH]c4ccccc4c3C[C@@H]3C(=O)N(Cc4cccnc4)C(=O)N23)cc1` had an EC50 of 5500 nM. Moreover, 20 nM corresponded to half-maximal inhibition in experiment [3] (IC50).

On to `CCCCN1C(=O)[C@H]2Cc3c([nH]c4ccccc34)[C@@H](c3ccncc3)N2C1=O`, for which the IC50 at Phosphodiesterase 1 was 2000 nM; against Phosphodiesterase 3B it was > 10000 nM; at Phosphodiesterase 4, > 10000 nM; in experiment [3], 300 nM.

Consider `COc1ccc([C@@H]2c3[nH]c4ccccc4c3C[C@@H]3C(=O)N(C)C(=O)N23)cc1`, for which the midpoint of the response in experiment [2], the EC50, lay at 1000 nM. This molecule showed an IC50 in experiment [3] of 10 nM.

Molecule `CCCCN1C(=O)[C@H]2Cc3c([nH]c4ccccc34)[C@H](c3ccc(C#N)cc3)N2C1=O` showed an IC50 in experiment [3] of 300 nM.

As for `CCCOc1ccccc1-c1nc2[nH]nnc2c(=O)[nH]1` [ZAPRINAST], the values for the IC50 on Phosphodiesterase 1 and against Phosphodiesterase 3B were 2600 nM and > 10000 nM, respectively.

With `CCCCN1C(=O)[C@H]2Cc3c([nH]c4ccccc34)[C@H](c3ccc(OC)cc3)N2C1=O`, the IC50 (in experiment [1]; against Phosphodiesterase 1; on Phosphodiesterase 3B; at Phosphodiesterase 4) was > 10000 nM throughout. For the same molecule, the EC50 in experiment [2] turned out to be 1000 nM.

For the molecule `CCCCN1C(=O)[C@H]2Cc3c([nH]c4ccccc34)[C@@H](c3ccc(OC)cc3)N2C1=O`, the half-maximal inhibitory concentration (IC50) (in experiment [1]; against Phosphodiesterase 1; against Phosphodiesterase 3B; at Phosphodiesterase 4) was > 10000 nM throughout. The molecule also had a concentration giving a half-maximal response (EC50) in experiment [2] of 700 nM.

With `COc1ccc([C@@H]2c3[nH]c4ccccc4c3C[C@@H]3C(=O)N(Cc4ccccc4)C(=O)N23)cc1`, the half-inhibitory concentration (IC50) is > 10000 nM in experiment [1]; > 10000 nM against Phosphodiesterase 1; > 10000 nM on Phosphodiesterase 3B; > 10000 nM on Phosphodiesterase 4; 4 nM in experiment [3]. This molecule had a 50% effective concentration (EC50) in experiment [2] of 150 nM.

In experiment [2], `COc1ccc([C@H]2c3[nH]c4ccccc4c3C[C@@H]3C(=O)N(CCc4ccccn4)C(=O)N23)cc1` gave an EC50 of 1500 nM. The same molecule showed a 50% inhibitory concentration (IC50) in experiment [3] of 6 nM.

Molecule `COc1ccc([C@H]2c3[nH]c4ccccc4c3C[C@@H]3C(=O)N(CCN4CCCC4)C(=O)N23)cc1` gave a concentration giving a half-maximal response (EC50) in experiment [2] of 10000 nM. The same molecule yielded a 50% inhibitory concentration (IC50) in experiment [3] of 100 nM.

In experiment [2], `CCCCN1C(=O)[C@H]2Cc3c([nH]c4ccccc34)[C@H](c3ccc(Cl)cc3)N2C1=O` returned an EC50 of 1500 nM. In experiment [3], this molecule registered an IC50 of 20 nM.

In experiment [2], `COc1ccc([C@H]2c3[nH]c4ccccc4c3C[C@@H]3C(=O)NC(=O)N23)cc1` returned a concentration for a half-maximal effect (EC50) of 3000 nM. In addition, the 50% inhibitory concentration (IC50) in experiment [3] was found to be 20 nM.

On to `CCCCN1C(=O)[C@H]2Cc3c([nH]c4ccccc34)[C@@H](c3cccc(Cl)c3)N2C1=O`, for which the EC50 in experiment [2] was determined as 4000 nM. This molecule also gave an IC50 in experiment [3] of 50 nM.

`CCN1C(=O)[C@H]2Cc3c([nH]c4ccccc34)[C@H](c3ccc(OC)cc3)N2C1=O` displayed an EC50 in experiment [2] of 1500 nM. In experiment [3], this molecule showed a half-maximal inhibitory concentration (IC50) of 7 nM.

As to `CCCCN1C(=O)[C@H]2Cc3c([nH]c4ccccc34)[C@@H](c3ccccc3)N2C1=O`, the EC50 in experiment [2] stood at 5000 nM. Also, in experiment [3], 60 nM corresponded to half-maximal inhibition (IC50).

Molecule `CCCCN1C(=O)[C@H]2Cc3c([nH]c4ccccc34)[C@@H](c3ccc(C#N)cc3)N2C1=O` registered a concentration for half-maximal inhibition (IC50) in experiment [3] of 900 nM.

Molecule `COc1ccc([C@H]2c3[nH]c4ccccc4c3C[C@@H]3C(=O)N(C4CCCCC4)C(=O)N23)cc1` came in with an EC50 in experiment [2] of 100 nM. The half-maximal inhibitory concentration (IC50) in experiment [3] worked out at 3 nM.

`CCN1C(=O)[C@H]2Cc3c([nH]c4ccccc34)[C@@H](c3ccc(OC)cc3)N2C1=O` came in with an EC50 in experiment [2] of 400 nM. The same molecule returned an IC50 in experiment [3] of 10 nM.

On to `COc1ccc([C@H]2c3[nH]c4ccccc4c3C[C@@H]3C(=O)N(CCN(C)C)C(=O)N23)cc1`, for which it took 3500 nM to reach a half-maximal effect in experiment [2] (EC50). Besides, in experiment [3], half-maximal inhibition (IC50) required 30 nM.

Consider `CCCCN1C(=O)[C@H]2Cc3c([nH]c4ccccc34)[C@@H](c3ccc(Cl)cc3)N2C1=O`, for which the EC50 in experiment [2] was > 10000 nM. This molecule registered an IC50 in experiment [3] of 50 nM.

As to `COc1ccc([C@H]2c3[nH]c4ccccc4c3C[C@@H]3C(=O)N(Cc4ccccc4)C(=O)N23)cc1`, the 50% effective concentration (EC50) in experiment [2] was > 10000 nM. The molecule further returned a half-maximal inhibitory concentration (IC50) in experiment [3] of 18 nM.
